# Assay outcomes from PubChem BioAssay.
# Furin inh = inhibitors of human furin; P09958; purified furin, fluorogenic substrate cleavage; inhibition, % at 20 µM or 30 µM; hit rate 0.061% among 220,000; AID 463115; in the data active = inhibition above about 25%
# Target sequence (P09958 108-714 limits assumed): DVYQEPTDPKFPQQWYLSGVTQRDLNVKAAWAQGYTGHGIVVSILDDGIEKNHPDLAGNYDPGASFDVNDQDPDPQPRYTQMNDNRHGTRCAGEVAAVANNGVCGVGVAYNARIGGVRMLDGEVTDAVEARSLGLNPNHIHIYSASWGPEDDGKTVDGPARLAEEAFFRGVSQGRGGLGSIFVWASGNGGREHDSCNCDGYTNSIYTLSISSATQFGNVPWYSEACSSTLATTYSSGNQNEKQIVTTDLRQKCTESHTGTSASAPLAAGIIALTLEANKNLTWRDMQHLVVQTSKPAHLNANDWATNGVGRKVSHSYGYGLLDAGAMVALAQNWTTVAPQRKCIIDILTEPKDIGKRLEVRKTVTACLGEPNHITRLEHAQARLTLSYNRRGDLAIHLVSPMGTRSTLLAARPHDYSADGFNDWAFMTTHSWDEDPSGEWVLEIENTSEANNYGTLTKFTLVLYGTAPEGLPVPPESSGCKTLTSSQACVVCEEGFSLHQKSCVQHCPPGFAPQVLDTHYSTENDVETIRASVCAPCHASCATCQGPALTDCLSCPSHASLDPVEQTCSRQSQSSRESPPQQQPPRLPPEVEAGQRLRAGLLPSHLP
# KLK5 inh = kallikrein 5 (human) inhibition | hit rate 0.59% among 210,000 | recombinant hK5, fluorogenic AMC substrate cleavage | Q9Y337 | inhibition, % at 5 µM;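 active = inhibition of 40% or more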;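 note: 0% = enzyme controls without compound and 100% = no-enzyme blanks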
# FXIIa inh 1536 = blocks human coagulation factor XIIa protease activity; purified FXIIa, Boc-QGR-AMC fluorogenic substrate, 2 h; AID 800; inhibition, % at 5 µM; hit rate 0.3% among 220,000; P00748; in the data active = inhibition above about 40%;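 note: 0% = enzyme with no compound and 100% = blank without enzyme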
# Calpain2 inh = inhibitors of pig calpain II | purified calpain II, fluorogenic peptide substrate, 30 min | inhibition, % at 16 µM | hit rate 0.37% among 220,000 | AID 1236;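 active = inhibition above about 50%, limit read from the data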
# Thrombin inh = inhibitors of human thrombin | hit rate 0.26% among 220,000 | alpha-thrombin, Boc-VPR-AMC fluorogenic substrate cleavage | inhibition, % at 5 µM | P00734;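 active = inhibition at or above 40%; inactive = inhibition below 40%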;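 note: 0% = enzyme with no compound and 100% = wells without enzyme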
#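 Material: human alpha-thrombin enzyme / Medium: pH 7.5 Tris (50 mM) with NaCl 150 mM, Tween 20 0.05% / Compound: single-point dosing at 5 µM, 0.2% DMSO / Incubation: enzyme reaction carried out at room temperature / Detection: AMC fluorescence, 355/460 nm / Read-out basis: percent inhibition scaled between no-compound controls and no-enzyme blanks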
# FXIa inh 1536 = blocks human coagulation factor XIa protease activity; purified FXIa, Boc-Glu-Ala-Arg-AMC fluorogenic substrate; inhibition, % at 5 µM; hit rate 0.14% among 220,000;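 active = inhibition of at least 40%; inactive = inhibition below 40%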;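 note: fluorescence of freed AMC excited at 355 nm; 0% = enzyme without compound and 100% = no enzyme blank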
# An asterisk follows results filed as active; · = no result given. Hits are enriched below; roughly 1.4% of the tested compounds scored in any of these assays.
SMILES,Furin inh,KLK5 inh,FXIIa inh 1536,Calpain2 inh,Thrombin inh,FXIa inh 1536
COC(=O)c1ccccc1NC(=O)C1CC(=O)N(c2ccccc2)C1 (stereo not given),-15,-1,13,-23,-2,6
Oc1ccc(C[C@@H]2CNC(=S)N2CCCCC2CCCCC2)cc1,-27,2,10,51*,0,0
Cc1cccc(/C=N/NC(=O)C2CCCNC2=O)c1 (stereo not given),-24,-5,15,-14,-1,9
CCOc1ccc(N2CC(C(=O)Nc3c(C)n(C)n(-c4ccccc4)c3=O)CC2=O)cc1 (stereo not given),-19,-4,5,-6,·,-4
O=C(/C=C/c1cccs1)N1CCOCC1,-28,-5,21,56*,4,10
Cc1nc(NC(=O)c2cccs2)ccc1Br,-18,3,9,-3,-1,2
Cc1cccc(OCc2n[nH]c(=S)n2C2CCCCC2)c1,-6,-5,6,61*,-2,22
Cc1nnc(N/N=C/c2ccco2)n1N,-18,-1,3,-32,-5,-1
CC1CCN(C(=O)c2ccc(NS(=O)(=O)c3cccc4cccnc34)cc2)CC1,-11,0,7,-16,-1,0
CN(Cc1cc2ccccc2[nH]c1=O)S(=O)(=O)c1ccccc1,-19,-11,3,-5,5,2
CCCCOc1ccc(C(=O)N/C(=C\c2cccc([N+](=O)[O-])c2)C(=O)OCCC)cc1,-18,-3,14,14,-9,3
COc1ccc2c(c1)C(=O)N(c1ccccc1C)C(=O)C2(C)C,-22,-4,·,-103,-8,-4
NC(=O)CC(NC(=O)Cc1cccc2ccccc12)c1ccc(NCCc2ccccc2F)c([N+](=O)[O-])c1 (stereo not given),-27,-1,8,9,-2,-1
Cc1ccsc1/C=N/NC(=O)c1ccc2c(c1)OCCO2,11,18,46*,27,30,39
CCOC(=O)/C(C)=C1\NC(C)(C)Cc2ccccc21,-26,40,65*,2,-2,5
CC(C)N1C(=S)N(Cc2ccco2)C(=O)C1CC(=O)Nc1ccccc1 (stereo not given),-29,0,3,-22,-2,2
CN(C)c1cccc(C(=O)n2cc(C(=O)c3cc(F)ccc3O)cn2)c1,-16,32,41*,-34,16,4
COc1ccc(Nc2nc(N)nc(CSC(=S)N3CCCCC3C)n2)cc1 (stereo not given),-9,-3,-3,-15,-15,-2
CCCCN=C(C)c1c(O)c2ccccc2oc1=O,-19,-29,-5,73*,-12,-5
Cc1ccccc1NC(=S)NCCC(c1ccccc1)c1ccccc1,-10,-11,12,78*,35,-6
CC(C)c1ccc(/C=N/NC(=O)CN(c2cccc(Cl)c2Cl)S(C)(=O)=O)cc1,-17,13,2,-11,-1,-9
COc1cc(NS(=O)(=O)c2ccc(NC(C)=O)cc2)ncn1,-26,-7,14,0,-1,6
Nc1cccc(Nc2ccccc2)c1,-17,0,8,14,-8,-3
CCC(=O)Nc1ccc(C(=O)Nc2cccnc2)cc1,-24,-14,9,-22,2,-10
Cc1cc(S(=O)(=O)n2ccnc2)c(Cl)cc1Cl,-20,1,10,23,-4,0
SMILES,Furin inh,KLK5 inh,FXIIa inh 1536,Calpain2 inh,Thrombin inh,FXIa inh 1536
Cc1cc(Nc2ccc(F)cc2F)n2nc(C)nc2n1,-33,-7,2,2,-6,-4
Cc1cc(C(=O)OCC(=O)c2cccc([N+](=O)[O-])c2)c2cccc(C)c2n1,-10,-11,3,-286,61*,-13
Nc1nc(-c2ccc(Cl)cc2)cc(C(F)(F)F)n1,-24,42*,16,1,10,9
Clc1ccc2nncn2n1,-9,-7,1,-6,-28,-5
CS(=O)(=O)N(CC(=O)N/N=C/c1ccccc1C(=O)O)c1cccc(Cl)c1Cl,-8,16,57*,-6,20,36
Nc1nnc(SCc2nnc(-c3ccccc3)o2)s1,-9,-4,9,-30,-4,13
CC(=O)c1ccc(NC(=O)c2ccc(CNc3c(N4CCCC4)c(=O)c3=O)cc2)cc1,-27,5,11,-6,-3,1
CCc1ccc(NC(=O)C2CCCN2S(=O)(=O)c2ccc3c(c2)n(C)c(=O)c(=O)n3C)cc1 (stereo not given),-5,-3,1,-9,-11,-2
O=C1NC(c2ccccc2)Nc2c1sc(=S)n2-c1ccccc1 (stereo not given),3,-1,6,4,-7,-2
COc1ccc(C2C(=O)c3ccccc3C2=O)cc1OC,3,18,17,8,56*,9
COC(=O)NCC(c1ccco1)N1CCN(c2ccc(F)cc2)CC1 (stereo not given),-14,43*,-2,10,27,0
COc1cccc(CNc2ccc([N+](=O)[O-])c(NCC(=O)O)n2)c1,0,-5,10,89*,5,-1
Cc1ccc(OCc2n[nH]c(=S)n2C2CCCCC2)cc1,-16,-25,-9,61*,-9,-7
CCN(CC)CCCNC(=O)Cn1cnc2ccc(S(=O)(=O)N3CCC(C)CC3)cc2c1=O,1,45*,32,12,17,34
O=C(NC1CCCc2ccccc21)C1CCN(S(=O)(=O)c2ccccc2F)CC1 (stereo not given),2,28,88*,22,29,6
CCOc1cccc2c1OC1(C)CC2NC(=O)N1Cc1ccccc1 (stereo not given),-8,38,37,12,4,62*
CC(OC(=O)CCC(=O)c1cccs1)C(=O)Nc1ccccc1[N+](=O)[O-] (stereo not given),-12,-15,0,10,38,-5
Cc1occc(=O)c1OC(=O)Nc1ccc(Cl)c(Cl)c1,-7,47*,5,23,27,39
CNC(=O)NNC(=O)c1nc(-c2ccccc2)c(C)o1,3,42*,27,5,24,33
CC(=O)c1cccc(NC(=O)N2CCCC2C(=O)Nc2cccc(C)c2)c1 (stereo not given),-14,-12,9,-3,-15,-1
Fc1ccc(N2CCN(C(c3cccs3)c3nnnn3CCc3ccccc3)CC2)cc1 (stereo not given),-19,-15,9,-2,-1,1
O=C(Cc1ccccc1)NNC(=O)c1cccs1,-6,-14,11,-2,-6,0
C=CCOC(=O)/C(=C/c1cccc2ccccc12)NC(=O)c1ccccc1,-24,0,3,9,-5,7
COC(=O)c1nnn(CC(=O)NC(=O)Nc2cccc(Cl)c2C)c1C(=O)OC,-10,1,2,-4,-9,0
